Experimental findings from ChEMBL document CHEMBL1153805, “Phenylethanoid glycosides from Lantana fucata with in vitro anti-inflammatory activity” (J Nat Prod, 2009) are described below.

Data set [1] deals with J774.A1. Description: Antiinflammatory activity in mouse J774A1 cells assessed as inhibition of LPS-induced NO release at 10 ug/ml after 24 hrs treated 1 hr before LPS challenge relative to LPS. It counts as functional. Summed up:
(§1)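 J774A.1 cells (5.0 × 10⁴/well) adhered 2 h at 37 °C, 5% CO₂. Compounds added 1 h before and simultaneously with E. coli LPS (6 × 10³ U/mL) to induce iNOS. Nitrite accumulated in medium was measured 24 h after LPS with Griess reagent against a sodium nitrite standard curve made in culture medium. Expressed as % inhibition versus LPS-only cells. L-NAME (1 µM) was the reference.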

The nature of data set [2]: Antiproliferative activity against mouse J774A1 cells assessed as cell viability at 1 ug/ml after 72 hrs by MTT assay relative to LPS. It counts as cell-based, J774.A1. The procedure, abridged: (§2)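 J774A.1 cells (3.5 × 10⁴/well) adhered 2 h at 37 °C, 5% CO₂. Medium was renewed, then serial dilutions of compound were added for 72 h. MTT was added for a further 3 h, formazan was dissolved in 50% DMF/20% SDS (pH 4.5), and OD was read at 620 nm. % dead cells = 100 − (OD treated/OD control) × 100. A cell-free control tested for MTT interference.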
In general terms: Tetrazolium assays rely on reduction of a dye to a coloured formazan, in cell work by metabolically active cells.

The subject of data set [3] is J774.A1. Description: Antiinflammatory activity in mouse J774A1 cells assessed as inhibition of LPS-induced NO release at 1 ug/ml after 24 hrs treated 1 hr before LPS challenge relative to LPS. It counts as functional. Summed up:
as §1

The nature of data set [4]: Antiproliferative activity against mouse J774A1 cells assessed as cell viability at 100 ug/ml after 72 hrs by MTT assay relative to LPS. Format: cell-based, J774.A1. Summed up: as §2
In data set [5] the test system is J774.A1. The data set is described as follows: Antiinflammatory activity in mouse J774A1 cells assessed as inhibition of LPS-induced NO release at 100 ug/ml after 24 hrs treated 1 hr before LPS challenge relative to LPS. It counts as functional. The procedure, abridged: as §1
A short description of data set [6]: Antiproliferative activity against mouse J774A1 cells assessed as cell viability at 10 ug/ml after 72 hrs by MTT assay relative to LPS. Format: cell-based, J774.A1. Summed up:
as §2

For data set [7], the system named is J774.A1. The data set is described as follows: Antiinflammatory activity in mouse J774A1 cells assessed as inhibition of LPS-induced NO release at 1 uM after 24 hrs treated 1 hr before LPS challenge relative to LPS. Format: functional. Summed up:
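J774A.1 murine macrophages plated at 5.0 × 10⁴ cells/well, adhered 2 h at 37 °C in 5% CO₂. Compounds (1-100 µg/mL) added 1 h before and simultaneously with E. coli LPS (6 × 10³ U/mL) to induce iNOS. After 24 h, nitrite in medium measured by Griess reagent against a sodium nitrite standard curve made in culture medium. Expressed as % inhibition versus LPS alone.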

The term inhibition denotes the share of the control response that was lost under treatment. As usually defined, the viability is the share of living cells, or the viability signal relative to a control. Take `O=C(/C=C/c1ccc(O)c(O)c1)O[C@H]1[C@H](O)[C@@H](O[C@@H]2OC[C@](O)(CO)[C@H]2O)[C@H](OCCc2ccc(O)c(O)c2)O[C@@H]1CO` [FUCATOSIDE A]: the inhibition at 10 µg/mL with J774.A1 [1] amounted to 11.2%. For the same compound, the viability at 72 h, 1 ug/ml in data set [2] was found to be 97.3%. Moreover, the inhibition at 1 µg/mL with J774.A1 [3] worked out at 13.3%. The viability at 72 h, 100 ug/ml in data set [4] worked out at 95%. Further, the inhibition at 100 µg/mL with J774.A1 [5] is 52.5%. Besides, the viability at 72 h, 10 ug/ml in data set [6] came out at 95.9%.
Take `O=C(/C=C/c1ccc(O)c(O)c1)O[C@H]1[C@H](O[C@@H]2OC[C@](O)(CO)[C@H]2O)[C@@H](O[C@@H]2OC[C@@H](O)[C@H](O)[C@H]2O)[C@H](OCCc2ccc(O)c(O)c2)O[C@@H]1CO` [FUCATOSIDE B]: in the data set with J774.A1 [1], the inhibition at 10 µg/mL came out at 16.4%. Further, the viability at 72 h, 1 ug/ml in data set [2] amounted to 97.5%. For the same compound, the inhibition at 1 µg/mL in the data set on J774.A1 [3] came to 13.7%. In data set [4], the viability at 72 h, 100 ug/ml turned out to be 94.4%. Besides, in the data set with J774.A1 [5], the inhibition at 100 µg/mL turned out to be 81.4%. The viability at 72 h, 10 ug/ml in data set [6] came out at 96.1%.
With `O=C(/C=C/c1ccc(O)c(O)c1)O[C@H]1[C@H](O[C@@H]2OC[C@@](O)(CO)[C@H]2O)[C@@H](O[C@@H]2OC[C@@](O)(CO)[C@H]2O)[C@H](OCCc2ccc(O)c(O)c2)O[C@@H]1CO` [FUCATOSIDE C], the inhibition at 10 µg/mL in the data set on J774.A1 [1] amounted to 31.8%. Further, the viability at 72 h, 1 ug/ml in data set [2] stood at 96.4%. For the same compound, the inhibition at 1 µg/mL with J774.A1 [3] turned out to be 4.4%. The viability at 72 h, 100 ug/ml in data set [4] came out at 94.3%. In addition, the inhibition at 100 µg/mL in the data set with J774.A1 [5] was 93.7%. Further, in data set [6], the viability at 72 h, 10 ug/ml amounted to 96.8%.
As for `COC(=O)[C@@H](N)CCCNC(=N)N[N+](=O)[O-]` [L-NAME], the inhibition at 1 µM in the data set with J774.A1 [7] was determined as 46.6%.
For `Sc1ncnc2nc[nH]c12` [MERCAPTOPURINE ANHYDROUS], the viability at 72 h, 1 ug/ml in data set [2] was 44.1%. Besides, in data set [4], the viability at 72 h, 100 ug/ml was determined as 31.8%. The viability at 72 h, 10 ug/ml in data set [6] came out at 38%.
On to `C[C@@H]1O[C@@H](O[C@H]2[C@H](OCCc3ccc(O)c(O)c3)O[C@H](CO)[C@@H](OC(=O)/C=C/c3ccc(O)c(O)c3)[C@@H]2O)[C@H](O)[C@H](O)[C@H]1O` [PARVIFLOROSIDE A], for which, in the data set on J774.A1 [1], the inhibition at 10 µg/mL was 9%. Besides, in data set [2], the viability at 72 h, 1 ug/ml was found to be 96.7%. In the data set with J774.A1 [3], the inhibition at 1 µg/mL turned out to be 3.8%. Moreover, the viability at 72 h, 100 ug/ml in data set [4] stood at 96.9%. In addition, the inhibition at 100 µg/mL in the data set on J774.A1 [5] turned out to be 88.5%. In data set [6], the viability at 72 h, 10 ug/ml is 95.9%.
